Measured values: ChEMBL document CHEMBL4725247, “Cytosolic delivery of peptidic STAT3 SH2 domain inhibitors” (Bioorg Med Chem, 2020)
Calls of active or inactive are those of the source. The rule behind the calls is not given here. Where a SMILES comes first, the peptide text is derived from it. Bridges are numbered along the chain shown (N, C = ends). Roman numbers before positions name the chains, in order. [ ]: non-standard residue; d: D form. F2Pmp = N[C@@H](Cc1ccc(C(F)(F)P(=O)(O)O)cc1)C(=O)O; pY = N[C@@H](Cc1ccc(OP(=O)(O)O)cc1)C(=O)O; 2Nal = N[C@@H](Cc1ccc2ccccc2c1)C(=O)O; βAla = NCCC(=O)O

Legend:
[1] = biological target: Signal transducer and activator of transcription 3 (Homo sapiens) (UniProt P40763); assay: Inhibition of OSM-stimulated STAT3 activity in human U3A cell at 25 uM pretreated for 24 hrs followed by OSM stimulation and measured after 6 hrs by bright Glo-luciferase reporter gene assay
Outline: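 STAT3-luc U3A fibrosarcoma reporter cells seeded at 10⁴ cells/well overnight. Pretreated with peptide or vehicle (10 or 25 μM) for 24 h at 37 °C in DMEM + 10% FBS, then stimulated 6 h with OSM 10 ng/mL. Luciferase read by Bright-Glo luminescence. Controls: OSM alone and unstimulated cells.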

[2] = Stability of the compound in DMEM with 10% FBS (fetal bovine serum) at 150 uM measured at 24 hrs by reverse-phase HPLC assay
[3] = Stability in human HeLa cell lysate assessed as compound remaining at 150 uM measured after 1 hr by reverse-phase HPLC assay; format: ADME, subcellular; conditions: read-out: Stabilty
Outline: (§1)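 Clarified lysate made from HeLa cells lysed on ice for 15 min in 50 mM Tris, 250 mM NaCl, 0.5% IGEPAL CA-630, pH 8.0. Peptide added at 150 μM and held at 37 °C. Peak area normalized to time zero.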

[4] = Stability in human HeLa cell lysate assessed as compound remaining at 150 uM measured after 24 hrs by reverse-phase HPLC assay; format: ADME, subcellular; conditions: read-out: Stabilty; outline: as §1
MDA-MB-468 = assay: Cytotoxicity against human MDA-MB-468 cells assessed as cell viability at 25 uM measured after 72 hrs by Celltiter-Glo assay; format: functional, cell-based
Outline: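 MDA-MB-468 breast cancer cells seeded at 3 × 10³ cells/well overnight, then given peptide or vehicle (10 or 25 μM) and kept at 37 °C for 72 h. Viability read by CellTiter-Glo luminescence.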

Chain of Signal transducer and activator of transcription 3 (Homo sapiens) (P40763 whole entry): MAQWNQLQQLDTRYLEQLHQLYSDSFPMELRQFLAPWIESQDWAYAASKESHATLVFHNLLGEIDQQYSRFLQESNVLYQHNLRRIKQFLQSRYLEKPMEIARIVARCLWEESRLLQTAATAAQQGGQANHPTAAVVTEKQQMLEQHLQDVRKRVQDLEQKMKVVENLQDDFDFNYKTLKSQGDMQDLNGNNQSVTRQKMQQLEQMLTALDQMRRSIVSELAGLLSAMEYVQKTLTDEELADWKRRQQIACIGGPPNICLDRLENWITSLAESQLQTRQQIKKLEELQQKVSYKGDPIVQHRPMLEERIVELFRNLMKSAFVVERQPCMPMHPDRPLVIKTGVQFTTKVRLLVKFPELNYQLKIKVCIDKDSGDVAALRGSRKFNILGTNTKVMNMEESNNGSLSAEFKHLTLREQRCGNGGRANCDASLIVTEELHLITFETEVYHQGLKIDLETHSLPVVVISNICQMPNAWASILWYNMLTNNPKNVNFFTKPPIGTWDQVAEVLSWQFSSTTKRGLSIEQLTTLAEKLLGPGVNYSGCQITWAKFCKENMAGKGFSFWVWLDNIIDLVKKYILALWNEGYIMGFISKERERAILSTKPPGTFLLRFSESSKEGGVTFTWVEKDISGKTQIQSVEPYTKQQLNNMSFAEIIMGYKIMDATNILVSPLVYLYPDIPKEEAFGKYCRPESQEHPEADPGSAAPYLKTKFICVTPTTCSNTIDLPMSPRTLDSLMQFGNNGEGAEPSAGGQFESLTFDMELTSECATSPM

In the case of `CC(C)C[C@H](NC(=O)[C@H](Cc1ccc(C(F)(F)P(=O)(O)O)cc1)NC(=O)CNC(=O)CCNC(=O)CCNC(=O)CC[C@@H]1NC(=O)[C@@H](CCCNC(=N)N)NC(=O)[C@H](CCCNC(=N)N)NC(=O)[C@@H](CCCNC(=N)N)NC(=O)[C@H](CCCNC(=N)N)NC(=O)[C@H](Cc2ccc3ccccc3c2)NC(=O)[C@@H](Cc2ccccc2)NC(=O)[C@H](Cc2ccccc2)NC1=O)C(=O)N1CCC[C@H]1C(=O)N[C@@H](CCC(N)=O)C(=O)N[C@H](C(=O)N[C@H](C(N)=O)C(C)C)[C@@H](C)O` (I: cyclo(F[dF][2Nal]R[dR]R[dR]E) / II: [βAla][βAla]G[F2Pmp]LPQTV-NH2; amide I:8-II:N), the inhibition [1] is reported as “inactive” and the Stabilty [2] is reported as “Stable”.

With `CC(C)C[C@H](NC(=O)[C@H](Cc1ccc(OP(=O)(O)O)cc1)NC(=O)CNC(=O)CCNC(=O)CCNC(=O)CC[C@@H]1NC(=O)[C@@H](CCCNC(=N)N)NC(=O)[C@H](CCCNC(=N)N)NC(=O)[C@@H](CCCNC(=N)N)NC(=O)[C@H](CCCNC(=N)N)NC(=O)[C@H](Cc2ccc3ccccc3c2)NC(=O)[C@@H](Cc2ccccc2)NC(=O)[C@H](Cc2ccccc2)NC1=O)C(=O)N1CCC[C@H]1C(=O)N[C@@H](CCC(N)=O)C(=O)N[C@H](C(=O)N[C@H](C(N)=O)C(C)C)[C@@H](C)O` (I: cyclo([2Nal]R[dR]R[dR]EF[dF]) / II: [βAla][βAla]G[pY]LPQTV-NH2; amide I:6-II:N) the inhibition [1] was “inactive”, the remaining at 1 h, 150 µM [3] was < 20% and the Stabilty [2] was “Unstable”.

For `CC(C)C[C@H](NC(=O)[C@H](Cc1ccc(C(F)(F)P(=O)(O)O)cc1)NC(=O)CNC(=O)CCNC(=O)CCNC(=O)CC[C@@H]1NC(=O)[C@@H](CCCNC(=N)N)NC(=O)[C@H](CCCNC(=N)N)NC(=O)[C@@H](CCCNC(=N)N)NC(=O)[C@H](CCCNC(=N)N)NC(=O)[C@H](Cc2ccc3ccccc3c2)NC(=O)[C@@H](Cc2ccccc2)NC(=O)[C@H](Cc2ccccc2)NC1=O)C(=O)N1CCC[C@H]1C(=O)N(C)[C@@H](CCC(N)=O)C(=O)N[C@H](C(=O)N[C@H](C(N)=O)C(C)C)[C@@H](C)O`, the inhibition [1] was “inactive”, the remaining at 24 h, 150 µM [4] was 100% and the Activity (MDA-MB-468) was “inactive”.
